High-throughput results (PubChem BioAssay)
Env fusion inh = inhibitors of HIV-1 Env-driven cell-cell fusion, primary screen, HeLa-JRFL effector, CEM21 target cells, luciferase; inhibition, % at 12.3 µM; 1.1% of 360,000 active; AID 651610, 2012;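 active means mean replicate inhibition score of at least 50 and every replicate individually at or above 50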;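 further: 0% = plate neutral controls and 100% = maraviroc near 300 nM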
FN deposit inh = inhibitors of fibronectin matrix deposition, primary screen, AH1F cells, Alexa488-fibronectin fluorescence, plate reader | AH1F fibroblasts, overnight | inhibition, % at 12.6 µM | 0.086% of 350,000 active | AID 743247, 2014;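 active means mean inhibition across replicates of 30% or more, regardless of how many single replicates reach that level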;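 further: positive control wells lacked labelled fibronectin entirely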
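Test system: AH1F fibroblast monolayer depositing Alexa488-labelled fibronectin into matrix. Input: 10000 cells per well. Technique: fluorescence, ex 485 nm, em 525 nm. Buffer or medium: DMEM plus 2% serum, read in PBS. Timing: 1 h cell adhesion before compound, then overnight fibronectin incubation. Compound: single dose, pinned. Read-out basis: inhibition from reduced deposited-fibronectin fluorescence.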
DENV2 CPE = inhibitors of DENV2 cytopathic effect, primary screen, cell-based, plate reader, single concentration; DENV2-infected cells, cytopathic effect rescue; CPE inhibition, % at 9.99 µM; 1.7% of 350,000 active; in the data active means CPE inhibition above about 20%, passing the limit was not always enough; tested in BHK-21 cells;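 further: 0% = median of neutral control wells and 100% = median of positive control wells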
PglD DTNB = C. jejuni PglD acetyltransferase inhibitors, primary screen, biochemical, DTNB colorimetric, single point | UDP-N-acetylbacillosamine N-acetyltransferase PglD (Campylobacter jejuni) | purified PglD enzyme, DTNB colorimetric CoA detection | inhibition, % at 12.5 µM | 0.098% of 360,000 active | AID 602405, 2012; in the data active means inhibition above about 16%, passing the limit was not always enough
PGC1a acetyl inh = inhibitors of PGC1a acetylation signal, primary screen, cell-based, U2OS, AlphaScreen, inhibitor mode. 0.17% of 350,000 active. AlphaScreen anti-acetyl-lysine; with virally co-expressed GCN5 acetyltransferase. AID 651687, 2012. inhibition, % at 15.6 µM;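 active means every replicate shows inhibition of at least 40%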;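 further: 0% = neutral control wells and 100% = positive control wells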
Ecoli rRNA inh = reduced GFP signal of wild-type E. coli, primary screen, bacterial rRNA inhibitor project, GFP/RFP fluorescence, OD600, single point | 1.6% of 350,000 active | AID 720706, 2013 | E. coli WT GFP vs humanized-ribosome RFP mutants, 24 h; active compounds read low; DMSO median 0, no signal -100 | GFP signal change (wild-type ribosome), % (test concentration not listed);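 active means significant combined selectivity score with lowered wild-type GFP, culture density cut under 30%, mutant RFP and density less affected; inactive means any of these conditions unmet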
Numbers without * were called inactive; u = inconclusive; x = no result shown; ! = not confirmed by another sample; [ ] = dose if it differs, or a comment. Shown are actives, neighbours in structure and some others; about 3.5% of the full set was active somewhere.

SMILES	Env fusion inh	FN deposit inh	DENV2 CPE	PglD DTNB	PGC1a acetyl inh	Ecoli rRNA inh
C[C@@H]1COCn2nncc2CCCC(=O)N1	x	7	x	x	x	0
CCC(=O)N(C)C[C@@H]1Oc2cc(-c3ccccc3C)ccc2S(=O)(=O)N([C@@H](C)CO)C[C@H]1C	-21[16.7 µM]	x	6	2	-31	-4
O=C1NC(c2ccccc2)=CC(c2ccccc2O)N1 (stereo not drawn)	-30	-1	145*	-2	x	2
COc1ccc(NC(=O)N(C)C[C@H]2Oc3ccc(NC(=O)CCCCCC(=O)Nc4ccccc4N)cc3C(=O)N([C@H](C)CO)C[C@@H]2C)cc1	x	x	-9	x	9	7
COC(=O)c1c(NC(=O)c2ccccc2C(=O)O)sc2c1CCC2	0	-4	9	-1	6	-21*
Cc1ccc(CCSc2ccc(F)cc2)cn1	-8	9	-1	7	2	-22*
CC(C)(CO)CN1CCC(n2nccc2NC(=O)C2CCCC2)CC1	-2	5	1	1	-3	4
COc1ccc2c3c([nH]c2c1)[C@@H](CO)N(C(=O)Nc1cccc(F)c1)CC31CCN(CC2CC2)CC1	x	x	-9	x	-14	-1
COc1ccc(-c2cc(C(=O)N3CCN(S(=O)(=O)c4ccccc4)CC3)[nH]n2)cc1	-15	20	0	-6	-2	-4
COc1ccc(-c2cn(CC[C@@H]3CC[C@H](NC(=O)Nc4ccc(F)cc4)[C@@H](CO)O3)nn2)cc1	x	-9	50*	x	x	-1
S=c1[nH]nc([C@@H]2C[C@H]2c2ccccc2)n1-c1ccccc1	-30	1	x	4	0	x
COc1ccc2c(c1)[C@H]1[C@H](CO2)[C@H](c2ccccc2)[C@]2(C)C(=O)Nc3cc(F)ccc3C(=O)N12	34	5	-6	3	x	-4
CCN(C[C@H]1N[C@@](C)(C(=O)OC)[C@H]2C(=O)N(Cc3ccccc3)C(=O)[C@@H]12)S(=O)(=O)c1ccc(OC)cc1	u	-5	-3	2	x	-4
COc1ccc(S(=O)(=O)N(C)C[C@@H]2Oc3ccc(NC(=O)Nc4ccc(F)cc4)cc3CC(=O)N([C@H](C)CO)C[C@H]2C)cc1	-39[16.7 µM]	x	0	-4	0	0
CCN(C1CCCCC1)S(=O)(=O)c1ccc(S(=O)(=O)NCc2ccncc2)cc1	81*	4	x	-5	13	x
CN1CCN(C2Cc3ccc(F)cc3Sc3cc(F)c(Cl)cc32)CC1 (stereo not drawn)	24	8	-2	-4	-12	-43*
O=C(NC(=S)NCCc1ccccc1)c1ccccc1F	-14	-28	-1	2	x	-31*
COc1ccc(OC)c(-c2csc(NC(=O)Cc3ccc(OC)c(OC)c3)n2)c1	-5	13	12	-4	-9	-10
O=C(NC(c1ccc(F)cc1)c1ccc2ccccc2n1)C1CCN(Cc2cccc(C(F)(F)F)c2)CC1 (stereo not drawn)	75*	x	-3	1	-10	-13
CCN(C[C@H]1N[C@@](C)(C(=O)OC)[C@H]2C(=O)N(Cc3ccccc3)C(=O)[C@@H]12)C(=O)Nc1ccccc1	127*	-4	8	4	x	3
O=C(N[C@H]1CC[C@@H](CC(=O)N2CCc3ccccc3C2)O[C@H]1CO)C1CC1	-28[16.7 µM]	0	3	4	x	0
CN(C)CC(=O)N1[C@H](C#N)[C@@H](c2ccccc2-c2ccccc2F)[C@H]1CO	x	-1	3	x	8	9
CCC(=O)N1CC2(CN(C(=O)c3cccnc3)C2)c2c([nH]c3cc(OC)ccc23)[C@H]1CO	x	x	u	x	12	1
O=C1CCC(=O)N1CNc1ccc(Oc2ccccc2)cc1	x	x	-4	-6	1	-13*
Cc1cccc(N2CCN(C(=O)c3cccc(S(=O)(=O)N4CCCCC4)c3)CC2)c1C	64*	6	-2	1	-3	13
SMILES	Env fusion inh	FN deposit inh	DENV2 CPE	PglD DTNB	PGC1a acetyl inh	Ecoli rRNA inh
CC(C)CC#Cc1ccc([C@@H]2[C@H](CO)N3C(=O)CN(C(=O)c4cccc(F)c4)C[C@@H]23)cc1	x	1	0	x	-4	-16
COc1ccccc1-c1ccc([C@@H]2C[C@H]3[C@H](CON3C)CN2C(=O)c2ccc(-c3ccccc3)cc2)cc1	2	x	38*	-4	-2	8
C=CCc1c(Cl)nc(C)nc1NCc1ccccc1	59*	3	0	5	-4	-15
C[C@H]1CN([C@@H](C)CO)C(=O)c2cccc(NC(=O)c3ccc(-c4nccs4)cc3)c2O[C@@H]1CN(C)C	x	17	x	21*	-17	-4
COc1ccc2c(c1)-c1c(ssc1=S)C(C)(C)N2	62*	6	x	3	38	x
CCCc1cc(=O)oc2c3c(cc(OCC(=O)NCC4CCC(C(=O)O)CC4)c12)OC(C)(C)CC3 (stereo not drawn)	x	x	-4	-2	7	-39*
O=C(CSc1nccc(=O)[nH]1)N1CCOCC1	-16	8	115*	-1	6	8
COc1ccc(OCCN2C(=O)NC(C)(c3ccc(C)cc3)C2=O)cc1 (stereo not drawn)	-24	-3	x	-4	-3	x
NC(=O)COC(=O)CC(NC(N)=O)c1ccc(Cl)cc1 (stereo not drawn)	x	-12	-3	5	107*	-1
OCCNCCCCOc1cccc(Br)c1	x	7	39*	x	x	-1
CCOc1ccc2oc(C(=O)NCC3CCCO3)c(C)c2c1 (stereo not drawn)	-41	0	64*	-4	1	2
COc1cccc(C(C)(O)c2nc(-c3ccc4ccccc4c3)cs2)c1 (stereo not drawn)	24	16	5	4	x	-7
C[C@H](CO)N1C[C@H](C)[C@@H](CN(C)C)OCCCC[C@H](C)Oc2ccc(NC(=O)c3ccncc3)cc2C1=O	-9[16.7 µM]	x	65*	1	-9	-1
Cn1c(NC(=O)C[n+]2cc(-c3ccc(Cl)cc3)n3c2CCC3)cc(=O)n(C)c1=O	4	3	-3	x	x	15
C[C@H](CO)N1C[C@H](C)[C@@H](CN(C)C(=O)Nc2ccccc2)Oc2ccc(NC(=O)CCN3CCOCC3)cc2CC1=O	x	x	0	-5	3	1
C[C@H](CO)N1C[C@H](C)[C@@H](CN(C)Cc2ccc(Cl)c(Cl)c2)Oc2ccc(N(C)C)cc2C1=O	58*[16.7 µM]	-6	1	-2	4	-40
O=C(Nc1ccc(N2CCOCC2)cc1)c1cc2c(s1)CCCCC2	-6	-8	-5	x	x	-22*
Cc1noc(C)c1S(=O)(=O)N(C)C[C@@H]1Oc2c(NC(=O)c3ccc(-c4nccs4)cc3)cccc2C(=O)N([C@@H](C)CO)C[C@H]1C	x	8	u	1	1	-1
